This note sets out measurements from ChEMBL document CHEMBL1135408, “Design and synthesis of novel 5-substituted acyclic pyrimidine nucleosides as potent and selective inhibitors of hepatitis B virus” (J Med Chem, 2002).

The EC50 is the concentration at which the effect is half-maximal. Low readings indicate greater potency, high ones weaker potency. The term IC50 denotes the concentration that inhibits the measured activity by half. Read a low IC50 as greater potency in that assay. The CC50 is the concentration that lowers cell viability or growth by half. One may read the inhibition as the change of the read-out against control, counted positive when it falls. Lower therefore signals a response near the control.

In assay [1] the test system is Anas sp. Kind of assay: Concentration required to reduce the viral DNA in infected cells to 50% of untreated infected controls of Hepatitis B virus in primary duck hepatocyte (DHBV) cultures. The class given is functional. An outline of the steps: (§1)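 Primary hepatocytes from 9–14 day old ducklings persistently infected with DHBV, in L-15 with 5% FBS plus antibiotics. Compound was serially diluted and added in triplicate from day 2, with medium changed every second day to day 12; cells were harvested day 14. Viral DNA was measured by 32P-probe dot-blot and phosphorimaging, and EC50 was taken as 50% reduction versus untreated infected cells.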

A short description of assay [2]: Concentration required to reduce the proliferation of PHA stimulated human peripheral blood T lymphocytes to 50% of untreated PHA stimulated control. It counts as functional. An outline of the steps: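 Nylon-wool-enriched T cells from normal donor buffy coats, 2 × 10^5 per well in serum-free AIM V, were stimulated with PHA at 1 µg/mL final. Compounds from DMSO stock were tested in triplicate from 50 µg/mL in serial dilutions. After 3–4 days at 37 °C, cells were pulsed with [3H]thymidine 1 µCi/well for 18 h and counted by scintillation. Counts were compared with DMSO-matched PHA controls.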

For assay [3], the system named is HFF. Kind of assay: Cytotoxic concentration required to reduce the uptake of neutral red stain by uninfected cell monolayers to 50% of untreated uninfected human foreskin fibroblasts (HFF). The class given is functional. An outline of the steps: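 Neutral red uptake was measured in uninfected human foreskin fibroblast monolayers after 7 days of exposure. CC50 is 50% of untreated uninfected cells; ">" means 50% was not reached at the highest concentration tested.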

For another assay, the system named is Vero. Put plainly: Cytotoxic concentration required to reduce the viability of Vero cells as determined by MTT assay. The class given is functional. The settings on record: Chlorocebus sabaeus. An outline of the steps: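 Vero cells were seeded at 2.5 × 10^4 per well and attached for 6–8 h. They were then exposed for 3 days at 37 °C to 200–1.5 µg/mL, with a DMSO control. MTT was added for 4 h, solubilized overnight, and absorbance read at 560–650 nm. CC50 is 50% viability of untreated control.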
(In general: Tetrazolium dyes change colour on reduction, which living cells bring about.)

The test system of assay [4] is HFF. Put plainly: Concentration required to reduce the proliferation of HFF (human foreskin fibroblasts) cells to 50% of untreated controls. It counts as functional, cell-based.
The subject of a further assay is Daudi. Put plainly: Concentration required to reduce the proliferation of Daudi cells to 50% of untreated controls. The class given is functional, cell-based. The note with it: Homo sapiens. An outline of the steps:
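Daudi cells were grown in suspension, so no trypsin detachment was used. CC50 is the concentration reducing proliferation to 50% of untreated controls.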

Assay [5] relates to Anas sp. Kind of assay: In vitro antiviral activity against Hepatitis B virus in primary duck hepatocyte (DHBV) cultures and expressed as percent inhibition of viral DNA at 10 ug/mL. The class given is functional. An outline of the steps:
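DHBV-infected primary duck hepatocytes in L-15 with 5% FBS were treated at 10 µg/mL final in triplicate from day 2 to day 12, with medium changed every second day, and harvested day 14. DNA was extracted and dot-blot hybridized with a 32P DHBV probe, then quantified by phosphorimaging. % inhibition = (untreated − treated)×100/untreated, averaged over triplicates.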

Assay [6] relates to Anas sp. Put plainly: Concentration required to reduce the viral DNA in infected cells to 50% of untreated infected controls of Hepatitis B virus in primary duck hepatocyte (DHBV) cultures. It counts as functional, organism-based. An outline of the steps: as §1

≈ marks a conversion by molar mass, not a printed value. Where only a bound is given, the exact number is not on record here.

Take `CC(N=[N+]=[N-])c1cn(COC(CO)CO)c(=O)[nH]c1=O` (stereo not given): the EC50 in the assay with Anas sp. [1] was found to be 1 µg/mL (≈ 3.51 µM).
For the compound `C=C(N=[N+]=[N-])c1cn(CCC(CO)CO)c(=O)[nH]c1=O`, the IC50 in assay [2] was greater than 50 µg/mL; with HFF [4], greater than 100 µg/mL; in the assay on Daudi, greater than 50 µg/mL. For the same compound, the cytotoxic concentration (CC50) in the assay with HFF [3] is greater than 100 µg/mL; in the assay on Vero it was greater than 200 µg/mL. The compound also displayed an EC50 with Anas sp. [1] of 0.01 µg/mL (≈ 0.0356 µM). Besides, the inhibition at 10 µg/mL in the assay on Anas sp. [5] was 93%.
Regarding `CC(N=[N+]=[N-])c1cn(COCCO)c(=O)[nH]c1=O` (stereo not given), the EC50 in the assay on Anas sp. [1] is greater than 10 µg/mL.
Take `Nc1nc(O)c2ncn(CCC(CO)CO)c2n1` [PENCICLOVIR]: the concentration giving a half-maximal response (EC50) with Anas sp. [6] came to 0.3 µg/mL (≈ 1.18 µM).
For `C=C(N=[N+]=[N-])c1cn(COCCO)c(=O)[nH]c1=O`, the figures for the IC50 (in assay [2]; in the assay on HFF [4]; in the assay on Daudi) were greater than 50 µg/mL, greater than 100 µg/mL and greater than 50 µg/mL, respectively. Besides, the CC50 in the assay with HFF [3] and in the assay with Vero was greater than 100 µg/mL throughout. The concentration giving a half-maximal response (EC50) with Anas sp. [1] came to 0.01 µg/mL (≈ 0.0395 µM). Besides, 10 µg/mL produced 84% inhibition in the assay with Anas sp. [5].
On to `Nc1nc2c(ncn2COC(CO)CO)c(=O)[nH]1` [GANCICLOVIR], for which, in the assay on Anas sp. [1], the EC50 was 1.5 µg/mL (≈ 5.88 µM).
As to `Nc1ccn([C@@H]2CS[C@H](CO)O2)c(=O)n1` [LAMIVUDINE], in assay [2], the half-inhibitory concentration (IC50) was greater than 50 µg/mL. The same compound displayed an EC50 in the assay on Anas sp. [1] of 0.01 µg/mL (≈ 0.0436 µM). Further, the half-maximal cytotoxic concentration (CC50) in the assay with Vero is greater than 100 µg/mL. In the assay with Anas sp. [5], this compound registered an inhibition at 10 µg/mL of 96%.
For the compound `CC(N=[N+]=[N-])c1cn(CCC(CO)CO)c(=O)[nH]c1=O` (stereo not given), the EC50 in the assay with Anas sp. [1] stood at 0.1 µg/mL (≈ 0.353 µM).
Take `C=C(N=[N+]=[N-])c1cn(COC(CO)CO)c(=O)[nH]c1=O`: the 50% inhibitory concentration (IC50) in assay [2] is greater than 50 µg/mL; with HFF [4] it was 100 µg/mL (≈ 353 µM); in the assay with Daudi, greater than 50 µg/mL. The CC50 in the assay on HFF [3] is greater than 100 µg/mL; in the assay on Vero, greater than 200 µg/mL. In addition, the half-maximal effective concentration (EC50) in the assay on Anas sp. [1] was 0.01 µg/mL (≈ 0.0353 µM). In the assay with Anas sp. [5], this compound registered an inhibition at 10 µg/mL of 86%.
